Data set [1] is described as follows: Prodrug activation in Tris HCl methanolic solution at 0.015 mM at pH 7.4 using 10 equiv of L-DTT by UV-visible spectrophotometry. Conditions: buffer, pH 7.4, 15 µM. An outline of the steps: (§1)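 Mitomycin (from 1.0 mM methanolic stock) was in 0.1 M Tris-HCl methanolic buffer, 'pH' 7.4, at 25 °C. Nucleophile was added from methanolic stock (final 0.06–1.5 mM). UV-vis scans (200–500 nm) ran beyond two half-lives. Pseudo-first-order kobs and t1/2 were derived from 370 nm absorbance. Final 'pH' was within ±0.1 units. Runs were in duplicate and averaged.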

The nature of data set [2]: Prodrug activation in Tris HCl methanolic solution at 0.015 mM at pH 7.4 using 20 equiv of GSH by UV-visible spectrophotometry. Conditions: buffer, pH 7.4, 15 µM. An outline of the steps: as §1
The nature of data set [3]: Prodrug activation in Tris HCl methanolic solution at 0.015 mM at pH 7.4 using 20 equiv of L-DTT by UV-visible spectrophotometry. Conditions: buffer, pH 7.4, 15 µM. An outline of the steps:
as §1

The nature of data set [4]: Prodrug activation in Tris HCl methanolic solution at 0.015 mM at pH 7.4 using 5 equiv of Et3P by UV-visible spectrophotometry. Conditions: buffer, pH 7.4, 15 µM. An outline of the steps:
as §1

Data set [5] is described as follows: Prodrug activation in Tris HCl methanolic solution at 0.015 mM at pH 7.4 using 10 equiv of Et3P by UV-visible spectrophotometry. The following applies: buffer, pH 7.4, 15 µM. An outline of the steps: as §1
Data set [6] in a line: Prodrug activation in Tris HCl methanolic solution at 0.015 mM at pH 7.4 using 20 equiv of Et3P by UV-visible spectrophotometry. The following applies: buffer, pH 7.4, 15 µM. An outline of the steps: as §1
Data set [7] can be described thus: Prodrug activation in Tris HCl methanolic solution at 0.015 mM at pH 7.4 using 50 equiv of Et3P by UV-visible spectrophotometry. Conditions: buffer, pH 7.4, 15 µM. An outline of the steps: as §1
Data set [8] is described as follows: Prodrug activation in Tris HCl methanolic solution assessed as half-life at 0.015 mM at pH 7.4 using 10 equiv of L-DTT by UV-visible spectrophotometry. Conditions: buffer, pH 7.4, 15 µM. An outline of the steps:
as §1

Data set [9] is described as follows: Prodrug activation in Tris HCl methanolic solution assessed as half-life at 0.015 mM at pH 7.4 using 20 equiv of L-DTT by UV-visible spectrophotometry. The following applies: buffer, pH 7.4, 15 µM. An outline of the steps: as §1
A short description of data set [10]: Prodrug activation in Tris HCl methanolic solution assessed as half-life at 0.015 mM at pH 7.4 using 20 equiv of GSH by UV-visible spectrophotometry. Conditions: pH 7.4, 15 µM. An outline of the steps: as §1
Data set [11] can be described thus: Prodrug activation in Tris HCl methanolic solution assessed as half-life at 0.015 mM at pH 7.4 using 5 equiv of Et3P by UV-visible spectrophotometry. Conditions: buffer, pH 7.4, 15 µM. An outline of the steps:
as §1

The nature of data set [12]: Prodrug activation in Tris HCl methanolic solution assessed as half-life at 0.015 mM at pH 7.4 using 10 equiv of Et3P by UV-visible spectrophotometry. Conditions: buffer, pH 7.4, 15 µM. An outline of the steps:
as §1

The nature of data set [13]: Prodrug activation in Tris HCl methanolic solution assessed as half-life at 0.015 mM at pH 7.4 using 20 equiv of Et3P by UV-visible spectrophotometry. Conditions: buffer, pH 7.4, 15 µM. An outline of the steps:
as §1

The nature of data set [14]: Prodrug activation in Tris HCl methanolic solution assessed as half-life at 0.015 mM at pH 7.4 using 50 equiv of Et3P by UV-visible spectrophotometry. The following applies: buffer, pH 7.4, 15 µM. An outline of the steps: as §1
The test system of data set [15] is Escherichia coli. Description: Induction of interstrand cross-linking in EcoR1-linearized Escherichia coli pBR322 plasmid DNA at 0.025 mM after 2 hrs using 5 equiv of Et3P by ethidium bromide staining based alkaline agarose gel electrophoresis. An outline of the steps: (§2)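 EcoRI-linearized pBR322 DNA in aqueous Tris-HCl pH 7.4 was N2-deaerated for 15 min. Mitomycin (from 5 mM DMSO stock) and Et3P (5 equiv) were added, then incubated 2 h at room temperature. Purified DNA was run on a denaturing alkaline agarose gel (40 mM NaOH, 1 mM EDTA) with a HindIII-digested λ marker. The gel was neutralized and ethidium bromide-stained, and the cross-linked band quantified.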

Data set [16] deals with Escherichia coli. Description: Induction of interstrand cross-linking in EcoR1-linearized Escherichia coli pBR322 plasmid DNA at 0.050 mM after 2 hrs using 5 equiv of Et3P by ethidium bromide staining based alkaline agarose gel electrophoresis. An outline of the steps: as §2
Data set [17] concerns Escherichia coli. The data set is described as follows: Induction of interstrand cross-linking in EcoR1-linearized Escherichia coli pBR322 plasmid DNA at 0.10 mM after 2 hrs using 5 equiv of Et3P by ethidium bromide staining based alkaline agarose gel electrophoresis. An outline of the steps: as §2
Data set [18] has as its system Escherichia coli. The data set is described as follows: Induction of interstrand cross-linking in EcoR1-linearized Escherichia coli pBR322 plasmid DNA at 0.20 mM after 2 hrs using 5 equiv of Et3P by ethidium bromide staining based alkaline agarose gel electrophoresis. An outline of the steps:
as §2

The nature of data set [19]: Prodrug activation in Tris HCl methanolic solution at 0.03 mM at pH 7.4 using 5 equiv of Et3P by UV-visible spectrophotometry. Conditions: buffer, pH 7.4, 30 µM. An outline of the steps: as §1
Data set [20] in a line: Prodrug activation in Tris HCl methanolic solution at pH 7.4 using 5 equiv of Et3P by UV-visible spectrophotometry. Conditions: buffer.
Data set [21] is described as follows: Prodrug activation in Tris HCl methanolic solution at 0.030 mM at pH 7.4 using 10 equiv of Et3P by UV-visible spectrophotometry. The following applies: buffer, pH 7.4, 30 µM. An outline of the steps:
as §1

On to `CO[C@@]12[C@H](COC(N)=O)C3=C(C(=O)C(C)=C(NCC(CNC4=C(C)C(=O)C5=C(C4=O)[C@@H](COC(N)=O)[C@@]4(OC)[C@H]6N[C@H]6CN54)SSC(CNC4=C(C)C(=O)C5=C(C4=O)[C@@H](COC(N)=O)[C@@]4(OC)[C@H]6N[C@H]6CN54)CNC4=C(C)C(=O)C5=C(C4=O)[C@@H](COC(N)=O)[C@@]4(OC)[C@H]6N[C@H]6CN54)C3=O)N1C[C@@H]1N[C@@H]12` (some centres undefined), for which the K in data set [1] was 0.69 day⁻¹; in [2], 1 day⁻¹; in data set [3], 1.3 day⁻¹; in [4], 0.72 day⁻¹; in data set [5], 1.3 day⁻¹; in [6] it was 2.9 day⁻¹. Also, in data set [7], the K worked out at 6.9 day⁻¹. Moreover, the t1/2 in [8] is 24 h; in [9], 12.7 h; in data set [10] it was 16.6 h; in data set [11], 23 h; in [12] it was 12.7 h; in data set [13] it was 5.76 h. Moreover, the t1/2 in [14] amounted to 2.4 h. Further, the Activity turned out to be 17% in the data set with Escherichia coli [15], 41% in the data set on Escherichia coli [16], 51% in the data set on Escherichia coli [17] and 68% in the data set on Escherichia coli [18].

As to `CO[C@@]12[C@H](COC(N)=O)C3=C(C(=O)C(C)=C(NCC(O)CNC4=C(C)C(=O)C5=C(C4=O)[C@@H](COC(N)=O)[C@@]4(OC)[C@H]6N[C@H]6CN54)C3=O)N1C[C@@H]1N[C@@H]12` (some centres undefined), the Activity in the data set with Escherichia coli [17] is 5%. The Drug metabolism result in data set [19] is “metabolite_notdetected”.

Regarding `CO[C@@]12[C@H](COC(N)=O)C3=C(C(=O)C(C)=C(N)C3=O)N1C[C@@H]1N[C@@H]12` [MITOMYCIN], the Activity in the data set with Escherichia coli [18] is 2%. For the same compound, the Drug metabolism entry in [20] is reported as “metabolite_notdetected”.

On to `CO[C@@]12[C@H](COC(N)=O)C3=C(C(=O)C(C)=C(NCC4CCC(CNC5=C(C)C(=O)C6=C(C5=O)[C@@H](COC(N)=O)[C@@]5(OC)[C@H]7N[C@H]7CN65)SS4)C3=O)N1C[C@@H]1N[C@@H]12` (some centres undefined), for which, in the data set on Escherichia coli [17], the Activity is 40.5%. In addition, the K in [21] is 1.35 day⁻¹.

The values are drawn from ChEMBL document CHEMBL3826901, “Design, synthesis, and mode of action studies of a mitomycin tetramer inducing double activations with a single probe” (Bioorg Med Chem, 2016).
